Test results reported in paper PMC9123270 (The Journal of Biological Chemistry, 2022).
Values joined by “and” are separate entries in the source; they are usually repeats but may differ in a detail not shown here. Identical values can stand only once.

Columns and labels:
[1] = target: Anopheles gambiae D7 long-form salivary protein AngaD7L2 (Anopheles gambiae); assay: SPR
[2] = test system: Third-order mesenteric arteries; assay: Vasoconstriction by pressure myography in isolated mesenteric arteries; design: species or system C57Bl/6J mice; details: for LogIC50 of vasoconstriction to U-46619: n = 6
[3] = test system: Human platelet-rich plasma; assay: Platelet aggregation assay; type: cell-based
[4] = PEAQ-ITC screen against five biogenic amines and five lipids; type: binding; details: leukotrienes other than LTC4
Outline: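 Isothermal titration calorimetry in TBS (20 mM Tris–HCl, 150 mM NaCl, pH 7.4) at 30 °C, 750 rpm. Protein at 5 μM was titrated with 10 μl injections of ligand at 50 μM every 150 s. Lipid ligands were dried under nitrogen, resuspended in TBS, vortexed and sonicated 10 min. Samples were degassed. Data were fitted to a single-site model. At least three replicates.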

normal control plasma [5] = assay: Plasma recalcification assay; type: biochemical, human
normal control plasma [6] = assay: Prothrombin; type: biochemical, human; details: recombinant protein 15 μM, 5 μl in 50 μl plasma
Outline: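 Normal control plasma (50 μl) was incubated 2 min at 37 °C with 5 μl of test protein (15 μM in Hepes buffer), Hepes buffer (negative control) or 3 μM Alboserpin (positive control). PT was started by adding Neoplastine CI Plus reagent, and clotting time was recorded with stirring. Run in triplicate.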

normal control plasma [7] = assay: Activated partial thromboplastin; type: biochemical, human; details: recombinant protein 15 μM, 5 μl in 50 μl plasma
Outline: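 Plasma (50 μl) was preincubated 2 min at 37 °C with 5 μl of test protein (15 μM in Hepes buffer), Hepes buffer (negative control) or 3 μM Alboserpin (positive control). aPTT reagent was added for 3 min at 37 °C, then clotting was started with prewarmed 25 mM CaCl2. Clotting time was recorded on a coagulation analyzer and converted to ratios. Run in triplicate.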

## human coagulation factor XII (natural protein)
[1]
  Kd: 16.4 nM
  koff: 0.0169 s⁻¹
  kon: 125000 M⁻¹ s⁻¹

## human coagulation factor XIIa (enzyme)
[1]
  Kd: 5.03 nM
  koff: 0.403 s⁻¹
  kon: 2.03e+08 M⁻¹ s⁻¹

## human coagulation factor XI (natural protein)
[1]
  Kd: 8.47 nM
  koff: 0.00696 s⁻¹
  kon: 99200 M⁻¹ s⁻¹

B1: AngaD7L1: Recombinant Anopheles gambiae D7 long-form salivary protein, 6xHis-tagged, expressed in human embryonic kidney cells (protein, UniProt Q7PJ76 22-311, looked up)
Long form salivary protein …: FKALDPEEAWYVYERCHEDHLPSGPNRETYLKTWKFWKLEPNDAVTHCYVKCTLAGLQMYDEKTNTFKPETVPVQHEAYKSFTEVESSKVNELQQALSSLNAGSGSCAEVFNAYLPVHNKYVGVSRKIYHGTVDSVAKIYEAKPEIKKQEESFFAYCAKKALGANGKEGYTKLRDYELADSAEFRNAMDCVFRGFRYMDDSGLKVDEVVRDFNLINKSDLEPEVRSVLASCTGTQAYDYYSCLLNSPVKEDFRNAFYFHELRSANYGYLAMGKVYEGPEKVKEELKKLNY
modifications: 6xHis tag
[2]; after AngaD7L1 washout
  LogIC50 of vasoconstriction to U-46619: −8.10
[2]; in presence of AngaD7L1 10 μM
  fold reduction in effective constrictive potency of U-46619: ~70 fold
  LogIC50 of vasoconstriction to U-46619: −6.4 and −6.38
[3]; agonist 0.3 μM U-46619, protein 0.3 μM
  Effect on platelet aggregation: reduced platelet aggregation
[3]; agonist 0.3 μM U-46619, protein 1 μM
  Effect on platelet aggregation: platelet aggregation was inhibited
[3]; agonist 0.7 μM U-46619, protein 1 μM
  Effect on platelet aggregation: platelet aggregation was inhibited
[3]; agonist 0.7 μM U-46619, protein 3 μM
  Effect on platelet aggregation: inhibited platelet aggregation
[3]; agonist 1 μM arachidonic acid, protein at any concentration
  Effect on platelet aggregation: no effect
[3]; agonist 1 μg/ml collagen, protein 0.3 μM
  Effect on platelet aggregation: did not inhibit platelet aggregation
[3]; agonist 1 μg/ml collagen, protein 3 μM
  Effect on platelet aggregation: reduced platelet aggregation
[3]; agonist 10 μg/ml collagen, protein 1 μM
  Effect on platelet aggregation: no effect
[4]
  Binding of other leukotrienes: did not bind any other leukotriene

B2: AngaD7L2: Recombinant Anopheles gambiae D7 long-form salivary protein, 6xHis-tagged, expressed in human embryonic kidney cells (protein)
chain: AQPWKALDPEQALYVYKRCYEDHLPAGSSRVTYLKSWNAWKLEPNDAVTHCYAKCVLIGLQLYEEKDKAFKSERIPVQHEAYKTLNEANSREVTEYQQALASINAGDGSCVALYNAYLPVHNKFVDLSRKLYHGTVEGAAKIYAAMPQIKQKGESFFAYCAKKIWGGYNKKEWKRGRNYELSGSSQFKKVIDCIFRGLRYMDDSGLKVDEVVRDFNLINKSDLEPEVRSVLASCTGTQAYDYYSCLLNSPVKEDFKNAFDFHELRSADYAFLLRGKVYEGPEQVKEEMKHLNTTVHF
modifications: left off: His6, C-terminal, state not stated
Normal control plasma [5]; final concentration 5 μM
  Plasma recalcification (time to OD = 0.025): entirely unable to coagulate
Normal control plasma [5]; serially diluted recombinant protein, versus Hepes buffer negative control
  Plasma recalcification (time to OD = 0.025): dose-dependent anticoagulant response
Normal control plasma [6]
  PT clotting time (extrinsic pathway): did not have an observable effect
Normal control plasma [7]
  aPTT time to coagulation (intrinsic pathway): significantly increased
